The values below come from ChEMBL document CHEMBL1141098, “Molecular modeling of wild-type and D816V c-Kit inhibition based on ATP-competitive binding of ellipticine derivatives to tyrosine kinases” (J Med Chem, 2005).

Assay [1] deals with Fibroblast growth factor receptor 3 (Homo sapiens, UniProt P22607). Nature of the assay: Inhibitory activity against Fibroblast growth factor receptor 3. The essentials: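 Commercially supplied FGFR3 enzyme. Value is the IC50 for inhibition of kinase activity.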
Assay [2] has as its target Mast/stem cell growth factor receptor Kit (Homo sapiens, UniProt P10721, D816V). Nature of the assay: Inhibitory concentration against c-Kit D816V type expressed in recombinant baculovirus. A digest of the protocol:
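Recombinant c-Kit D816V expressed in baculovirus-infected High Five cells (MOI 10, harvested 90 h), purified by ion exchange then Ni affinity chromatography. ELISA on poly-Glu/Tyr (1:4)-coated wells; 10 nM final enzyme in 10 mM MgCl2, 1 mM MnCl2, 1 mM vanadate, 20 mM HEPES pH 7.3, BSA; 15 min at 25 °C, EDTA stop. Anti-phosphotyrosine-HRP detection, OPD, absorbance 492 nm; IC50 from inhibition.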

The target of assay [3] is Mast/stem cell growth factor receptor Kit (Homo sapiens, UniProt P10721). Nature of the assay: Inhibitory concentration against c-Kit wild type expressed in recombinant baculovirus.
Mast/stem cell growth factor receptor Kit (Homo sapiens, UniProt P10721), sequence (P10721 whole entry): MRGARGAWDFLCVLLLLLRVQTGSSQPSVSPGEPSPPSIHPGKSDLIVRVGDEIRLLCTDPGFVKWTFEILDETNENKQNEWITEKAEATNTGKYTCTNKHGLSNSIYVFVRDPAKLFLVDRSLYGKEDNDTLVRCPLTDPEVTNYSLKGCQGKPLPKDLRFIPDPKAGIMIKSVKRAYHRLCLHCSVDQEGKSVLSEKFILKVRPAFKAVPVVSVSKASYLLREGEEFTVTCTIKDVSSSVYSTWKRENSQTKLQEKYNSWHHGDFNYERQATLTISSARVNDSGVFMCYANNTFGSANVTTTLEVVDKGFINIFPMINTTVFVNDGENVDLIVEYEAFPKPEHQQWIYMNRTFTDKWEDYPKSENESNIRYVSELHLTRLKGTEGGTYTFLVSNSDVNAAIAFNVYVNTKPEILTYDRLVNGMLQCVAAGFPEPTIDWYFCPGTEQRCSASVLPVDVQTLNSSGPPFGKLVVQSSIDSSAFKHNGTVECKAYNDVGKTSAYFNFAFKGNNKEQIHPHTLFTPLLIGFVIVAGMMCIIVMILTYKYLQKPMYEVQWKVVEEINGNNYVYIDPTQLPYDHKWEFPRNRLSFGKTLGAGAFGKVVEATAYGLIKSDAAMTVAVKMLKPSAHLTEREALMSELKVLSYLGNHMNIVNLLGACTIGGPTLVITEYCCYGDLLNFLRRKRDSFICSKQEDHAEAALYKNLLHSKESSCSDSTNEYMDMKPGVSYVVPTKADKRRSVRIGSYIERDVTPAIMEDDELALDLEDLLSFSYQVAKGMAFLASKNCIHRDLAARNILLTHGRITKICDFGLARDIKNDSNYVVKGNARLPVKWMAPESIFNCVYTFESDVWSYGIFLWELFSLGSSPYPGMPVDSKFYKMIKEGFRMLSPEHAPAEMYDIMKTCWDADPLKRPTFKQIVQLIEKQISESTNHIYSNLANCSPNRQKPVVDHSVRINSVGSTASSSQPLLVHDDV

Mast/stem cell growth factor receptor Kit (Homo sapiens, UniProt P10721, D816V), sequence (P10721 26-976 D816V limits assumed): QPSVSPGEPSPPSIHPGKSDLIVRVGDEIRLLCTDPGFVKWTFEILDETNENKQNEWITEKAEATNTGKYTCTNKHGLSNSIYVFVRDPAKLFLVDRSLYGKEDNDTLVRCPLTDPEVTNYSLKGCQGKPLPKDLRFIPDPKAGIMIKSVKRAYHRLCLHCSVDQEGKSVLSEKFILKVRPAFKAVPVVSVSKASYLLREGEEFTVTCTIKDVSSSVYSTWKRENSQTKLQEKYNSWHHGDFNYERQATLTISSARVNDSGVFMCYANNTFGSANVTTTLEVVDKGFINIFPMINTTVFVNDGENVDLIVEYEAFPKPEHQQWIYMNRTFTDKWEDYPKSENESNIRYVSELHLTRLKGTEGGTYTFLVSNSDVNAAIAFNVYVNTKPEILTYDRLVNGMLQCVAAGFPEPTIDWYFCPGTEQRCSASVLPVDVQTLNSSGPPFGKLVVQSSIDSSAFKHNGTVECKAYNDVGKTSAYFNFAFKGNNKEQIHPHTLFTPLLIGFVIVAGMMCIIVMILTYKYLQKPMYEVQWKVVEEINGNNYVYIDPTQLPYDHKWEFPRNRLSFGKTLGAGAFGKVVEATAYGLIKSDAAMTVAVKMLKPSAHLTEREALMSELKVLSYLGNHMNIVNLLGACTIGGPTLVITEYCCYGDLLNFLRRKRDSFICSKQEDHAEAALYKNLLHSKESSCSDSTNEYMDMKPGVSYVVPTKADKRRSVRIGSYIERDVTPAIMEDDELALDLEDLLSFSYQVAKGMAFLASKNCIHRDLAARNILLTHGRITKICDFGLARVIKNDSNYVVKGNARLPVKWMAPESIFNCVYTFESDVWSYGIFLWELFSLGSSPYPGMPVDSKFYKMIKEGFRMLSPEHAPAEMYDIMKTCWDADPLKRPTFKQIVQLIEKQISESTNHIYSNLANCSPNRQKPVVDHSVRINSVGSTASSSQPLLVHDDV
Fibroblast growth factor receptor 3, sequence (P22607 whole entry): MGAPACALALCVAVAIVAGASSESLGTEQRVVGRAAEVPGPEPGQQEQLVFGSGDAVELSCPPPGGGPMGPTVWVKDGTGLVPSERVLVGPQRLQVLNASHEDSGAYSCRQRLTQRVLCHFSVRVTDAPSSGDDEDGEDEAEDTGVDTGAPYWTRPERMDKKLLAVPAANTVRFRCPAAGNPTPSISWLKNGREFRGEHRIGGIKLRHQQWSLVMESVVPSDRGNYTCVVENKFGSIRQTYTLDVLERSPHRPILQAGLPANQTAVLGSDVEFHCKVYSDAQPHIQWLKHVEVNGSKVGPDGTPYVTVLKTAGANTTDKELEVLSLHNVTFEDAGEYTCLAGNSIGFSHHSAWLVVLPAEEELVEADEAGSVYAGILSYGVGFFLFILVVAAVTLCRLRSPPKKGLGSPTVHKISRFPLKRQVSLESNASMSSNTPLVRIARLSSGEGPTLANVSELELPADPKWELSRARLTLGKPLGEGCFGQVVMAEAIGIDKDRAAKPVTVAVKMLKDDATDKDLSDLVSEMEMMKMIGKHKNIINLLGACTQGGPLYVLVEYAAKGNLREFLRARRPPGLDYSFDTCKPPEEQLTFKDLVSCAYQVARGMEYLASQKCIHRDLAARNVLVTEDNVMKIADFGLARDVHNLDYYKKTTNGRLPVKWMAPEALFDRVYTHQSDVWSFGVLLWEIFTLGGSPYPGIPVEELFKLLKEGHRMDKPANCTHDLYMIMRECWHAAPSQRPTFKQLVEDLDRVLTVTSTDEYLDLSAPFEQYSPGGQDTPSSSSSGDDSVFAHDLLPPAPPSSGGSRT

Regarding `Cc1c2cc[n+](C)cc2c(C)c2c1[nH]c1ccc(O)cc12`, the values for the IC50 in assay [1], in assay [2] and in assay [3] were 500 nM, 400 nM and 400 nM, respectively.
As for `Cc1c2ccncc2c(C)c2c1[nH]c1ccc(Br)cc12`, the IC50 in assay [2] and in assay [3] was over 10000 nM each time.
With `CCN(CC)CC[n+]1ccc2c(C)c3[nH]c4ccc(O)cc4c3c(C)c2c1`, the IC50 in assay [2] worked out at 300 nM; in assay [3], 450 nM.
For `CCN(CC)CCCNc1nccc2c(C)c3[nH]c4ncccc4c3cc12`, the IC50 was determined as 1900 nM in assay [2] and 2300 nM in assay [3].
On the same counts, the results for `COc1ccc2[nH]c3c(C)c4ccncc4c(C)c3c2c1` are 600 nM and 800 nM.
Turning to `Cc1c2ccncc2c(C)c2c1[nH]c1ccc(O)cc12`, the IC50 in assay [1], in assay [2] and in assay [3] was 400 nM throughout.
`CCN(CC)CCCNc1nccc2c(C)c3[nH]c4ccc(OC)cc4c3cc12`: the IC50 in assay [2] was 2000 nM; in assay [3], 2500 nM.
The matching figures for `CCN(CC)CCCNc1nccc2c(C)c3[nH]c4ccc(O)cc4c3c(C)c12`: 1200 nM and 1400 nM.
As to `CCN(CC)CCCNc1nccc2c(C)c3c(c(C)c12)c1cc(O)ccc1n3C`, the IC50 in assay [1] was found to be 1400 nM; in assay [2] it was 3600 nM; in assay [3], 2500 nM.
`Cc1c2ccncc2c(C)c2c1[nH]c1ccccc12` [ELLIPTECINE]: the IC50 in assay [2] and in assay [3] was over 10000 nM throughout.

The IC50 is the concentration that inhibits the measured activity by half.
